Reference: ChEMBL document CHEMBL3856275, “Discovery of Second Generation Reversible Covalent DPP1 Inhibitors Leading to an Oxazepane Amidoacetonitrile Based Clinical Candidate (AZD7986)” (J Med Chem, 2016)
≈ marks a conversion by molar mass, not a printed value.

Columns and labels:
[1] = target: T1, Dipeptidyl peptidase 1 (Homo sapiens, UniProt P53634); experiment: Inhibition of human recombinant DPP1 using Gly-Arg-AMC as substrate preincubated for 30 mins followed by substrate addition by fluorometric assay
T1 sequence (P53634 25-134 limits assumed): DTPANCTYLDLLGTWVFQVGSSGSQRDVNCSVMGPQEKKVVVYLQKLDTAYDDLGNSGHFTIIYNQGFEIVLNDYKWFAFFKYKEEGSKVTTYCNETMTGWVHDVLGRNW
T1 sequence (P53634 231-394 limits assumed): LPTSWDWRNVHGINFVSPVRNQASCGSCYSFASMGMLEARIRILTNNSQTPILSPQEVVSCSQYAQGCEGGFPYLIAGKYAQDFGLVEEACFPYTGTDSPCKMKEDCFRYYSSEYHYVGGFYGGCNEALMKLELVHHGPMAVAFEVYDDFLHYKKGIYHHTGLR
T1 sequence (P53634 395-463 limits assumed): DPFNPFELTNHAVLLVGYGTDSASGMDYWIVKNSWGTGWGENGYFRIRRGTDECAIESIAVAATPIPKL
Procedure, shortened: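 Isolated human recombinant DPP1 was run in a fluorometric assay in piperazine-based buffer. Compound was pre-incubated with enzyme for 30 min at rt, then Gly-Arg-AMC dipeptide substrate was added. Data were curve-fitted to give pIC50, as the mean of at least two experiments.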

[2] = physchem; details: octanol/water, pH 7.4
[3] = Propionaldehyde reactivity assessed as half life of the compound at pH 7.4 by LC-UV method; type: physicochemical
[4] = Protein binding in human plasma at 10 uM after 6 hrs by LC-MS/MS method; type: ADME, cell-free; details: read-out: PPB (converted)
[5] = Intrinsic clearance in human liver microsomes at 1 uM after 5 to 40 mins by LC-MS/MS method; type: ADME; details: read-out: CLH
[6] = Intrinsic clearance in rat hepatocytes assessed per 10^6 cells at 1 uM after 10 to 90 mins by LC-MS/MS method; type: ADME, cell-based, Hepatocyte
[7] = Protein binding in rat plasma at 10 uM after 6 hrs by LC-MS/MS method; type: ADME, cell-free; details: read-out: PPB (converted)
[8] = target: T1, Dipeptidyl peptidase 1; experiment: Inhibition of DPP1 in human U937 cells using Gly-Phe-AFC as substrate preincubated for 60 mins followed by substrate addition by fluorescence assay; type: cell-based, U-937
[9] = Apparent permeability across apical to basolateral side in human Caco2 cells at 10 uM after 1 hr by LC-MS method; details: Caco-2
[10] = Apparent permeability across basolateral to apical side in human Caco2 cells at 10 uM after 1 hr by LC-MS method; details: Caco-2
[11] = Efflux ratio of apparent permeability across basolateral to apical over apical to basolateral side in human Caco2 cells at 10 uM after 1 hr by LC-MS method; details: Caco-2
[12] = Intrinsic clearance in human hepatocytes assessed per 10^6 cells at 1 uM after 10 to 90 mins by LC-MS/MS method; type: ADME, cell-based, Hepatocyte
[13] = Intrinsic clearance in dog hepatocytes assessed per 10^6 cells at 1 uM after 10 to 90 mins by LC-MS/MS method; type: ADME, cell-based, Canis lupus familiaris, Hepatocyte
[14] = Protein binding in dog plasma at 10 uM after 6 hrs by LC-MS/MS method; type: ADME, cell-free, Canis lupus familiaris; details: read-out: PPB (converted)
[15] = Clearance in Sprague-Dawley rat at 1 mg/kg, iv or 3 mg/kg, po; type: ADME, organism-based; details: in vivo
[16] = Volume of distribution at steady state in Sprague-Dawley rat at 1 mg/kg, iv or 3 mg/kg, po; type: ADME, organism-based; details: in vivo, read-out: Vdss
[17] = Half life in Sprague-Dawley rat at 1 mg/kg, iv or 3 mg/kg, po; type: ADME, organism-based; details: in vivo
[18] = Oral bioavailability in Sprague-Dawley rat at 3 mg/kg; type: ADME, organism-based; details: in vivo
[19] = target: Voltage-gated inwardly rectifying potassium channel KCNH2 (Homo sapiens, UniProt Q12809)
Chain of Voltage-gated inwardly rectifying potassium channel KCNH2 (Q12809 whole entry): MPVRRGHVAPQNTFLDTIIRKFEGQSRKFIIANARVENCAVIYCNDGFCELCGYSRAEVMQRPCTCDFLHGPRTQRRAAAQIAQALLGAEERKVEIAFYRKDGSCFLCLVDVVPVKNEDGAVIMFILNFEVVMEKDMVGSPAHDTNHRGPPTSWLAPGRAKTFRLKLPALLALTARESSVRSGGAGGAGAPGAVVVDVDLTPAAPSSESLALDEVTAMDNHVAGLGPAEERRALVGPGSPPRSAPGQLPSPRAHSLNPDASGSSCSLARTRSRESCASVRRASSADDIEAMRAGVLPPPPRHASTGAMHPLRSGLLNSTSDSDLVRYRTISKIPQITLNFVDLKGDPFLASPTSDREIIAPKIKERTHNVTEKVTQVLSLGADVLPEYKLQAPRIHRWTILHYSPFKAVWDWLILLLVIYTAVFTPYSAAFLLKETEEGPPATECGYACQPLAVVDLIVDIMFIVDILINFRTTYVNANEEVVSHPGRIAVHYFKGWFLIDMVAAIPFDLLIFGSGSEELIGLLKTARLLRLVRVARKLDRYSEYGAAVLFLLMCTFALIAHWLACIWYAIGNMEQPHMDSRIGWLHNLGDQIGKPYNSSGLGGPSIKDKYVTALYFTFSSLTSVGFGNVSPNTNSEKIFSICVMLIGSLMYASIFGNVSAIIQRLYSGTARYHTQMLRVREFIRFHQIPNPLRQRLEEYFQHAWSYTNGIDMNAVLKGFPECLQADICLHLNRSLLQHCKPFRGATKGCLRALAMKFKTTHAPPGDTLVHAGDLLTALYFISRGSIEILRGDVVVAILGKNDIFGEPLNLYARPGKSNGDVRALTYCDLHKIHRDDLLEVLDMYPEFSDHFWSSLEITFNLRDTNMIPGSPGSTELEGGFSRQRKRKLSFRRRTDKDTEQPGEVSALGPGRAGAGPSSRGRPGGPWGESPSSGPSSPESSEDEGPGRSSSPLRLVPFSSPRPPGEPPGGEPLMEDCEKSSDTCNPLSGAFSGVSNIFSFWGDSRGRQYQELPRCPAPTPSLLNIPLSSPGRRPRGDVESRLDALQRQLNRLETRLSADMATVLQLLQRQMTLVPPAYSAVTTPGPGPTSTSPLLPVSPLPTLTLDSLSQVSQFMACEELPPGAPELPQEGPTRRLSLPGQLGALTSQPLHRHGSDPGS

[20] = physchem; details: pH 7.4

Compound	IC50 [1] [nM]	logD at 10 µM [2]	half-life [3] [min]	IC50 [8] [nM]	other results
Cn1c(=O)cnc2ccc(-c3ccc(C[C@@H](C#N)NC(=O)[C@@H]4CNCCCO4)cc3)cc21	25.1	0.6	–	–	–
N#Cc1ccc(-c2ccc(C[C@@H](C#N)NC(=O)[C@H]3CNCCCO3)cc2)cc1	6310	1.2	> 3000	–	–
N#C[C@H](Cc1ccc(-c2ccc(C(F)(F)F)cc2)cc1)NC(=O)[C@@H]1CNCCCO1	39.8	2.8	–	–	–
Cc1cc(-c2ccc(C[C@@H](C#N)NC(=O)[C@@H]3CNCCCO3)cc2)cc2c1oc(=O)n2C	10	1.5	> 3000	7.94	fraction unbound at 6 h, 10 µM [4]: 0.08; microsomal CLint at 1 µM [5]: < 14 µL/min/mg; CLH [6]: < 3.5 µL/min/10^6 cells; fraction unbound at 6 h, 10 µM [7]: 0.03; Papp A→B at 1 h, 10 µM [9]: 13 ×10⁻⁶ cm/s; Papp B→A at 1 h, 10 µM [10]: 76 ×10⁻⁶ cm/s; efflux ratio at 1 h, 10 µM [11]: 5.9; intrinsic clearance (CLint) [12]: < 3.5 µL/min/10^6 cells; CLH [13]: < 3.5 µL/min/10^6 cells; fraction unbound at 6 h, 10 µM [14]: 0.13; clearance [15]: 1 mL/min/kg; Vd [16]: 0.5 L/kg; half-life [17]: 480 min; bioavailability [18]: 24%; IC50 [19]: > 33 µM; solubility kinetic at 2 h ([20]; phosphate buffered saline): 175 µM (≈ 76 µg/mL)
N#Cc1ccc(-c2ccc(C[C@@H](C#N)NC(=O)[C@@H]3CCCNC3)cc2)cc1	> 10000	0.6	–	–	–
CN1C(=O)Cc2ccc(-c3ccc(C[C@@H](C#N)NC(=O)C4(N)CCOCC4)cc3)cc21	–	–	–	1.58	–
Cn1c(=O)sc2ccc(-c3ccc(C[C@@H](C#N)NC(=O)[C@@H]4CNCCCO4)cc3)cc21	2.51	1.5	> 3000	3.16	fraction unbound at 6 h, 10 µM [4]: 0.07; microsomal CLint at 1 µM [5]: < 15 µL/min/mg; CLH [6]: < 3.5 µL/min/10^6 cells; fraction unbound at 6 h, 10 µM [7]: 0.05; Papp A→B at 1 h, 10 µM [9]: 11 ×10⁻⁶ cm/s; Papp B→A at 1 h, 10 µM [10]: 51 ×10⁻⁶ cm/s; efflux ratio at 1 h, 10 µM [11]: 4.7; intrinsic clearance (CLint) [12]: < 3.5 µL/min/10^6 cells; CLH [13]: < 3.5 µL/min/10^6 cells; clearance [15]: 3 mL/min/kg; Vd [16]: 2 L/kg; half-life [17]: 480 min; bioavailability [18]: 26%; IC50 [19]: 23 µM; solubility kinetic at 2 h ([20]; buffer): 170 µM (≈ 74.2 µg/mL)
N#Cc1ccc(-c2ccc(C[C@@H](C#N)NC(=O)[C@H]3CCCC[C@@H]3N)cc2)cc1	501	–	> 3000	398	–
N#Cc1ccc(-c2ccc(C[C@@H](C#N)NC(=O)C3CCCCNC3)cc2)cc1 (mixture of isomers)	1260	–	> 3000	501	–
N#Cc1ccc(-c2ccc(C[C@@H](C#N)NC(=O)C3CNCCCO3)cc2)cc1 (mixture of isomers)	63.1	1.1	> 3000	–	–
N#Cc1ccc(-c2ccc(C[C@@H](C#N)NC(=O)[C@H]3CCCNC3)cc2)cc1	> 10000	0.2	–	–	–
N#Cc1ccc(-c2ccc(C[C@@H](C#N)NC(=O)[C@H]3CCCC[C@H]3N)cc2)cc1	> 10000	–	> 3000	–	–
Cc1noc2ccc(-c3ccc(C[C@@H](C#N)NC(=O)[C@@H]4CNCCCO4)cc3)cc12	15.8	1.5	–	15.8	–
N#Cc1ccc(-c2ccc(C[C@@H](C#N)NC(=O)[C@@H]3CCC[C@@H]3N)cc2)cc1	1000	–	> 3000	1260	–
